Structures are written as SMILES.

Results on 21 compounds are retold here after ChEMBL document CHEMBL1144446, “Synthesis and Src kinase inhibitory activity of 2-phenyl- and 2-thienyl-7-phenylaminothieno[3,2-b]pyridine-6-carbonitriles” (J Med Chem, 2005).

Data set [1] concerns the target Proto-oncogene tyrosine-protein kinase Src (Homo sapiens, UniProt P12931). Nature of the data set: Inhibition of Src protein tyrosine kinase in LANCE format enzyme assay.
A short description of data set [2]: Plasma concentration upon oral dose at 50 mg/kg in mouse after 4 hours. The class given is ADME, organism-based. Also on record: dose 50 mg/kg, route oral. The gist of the method:
(§1)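 Nude mice received one oral dose of 50 mg/kg in a vehicle of 0.5% methylcellulose and 0.4% Tween 80. Plasma was sampled at 4 and 24 h and analyzed for the amount of parent compound remaining, reported in µg/mL.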

A short description of data set [3]: Plasma concentration upon oral dose at 50 mg/kg in mouse after 24 hours. In kind it is ADME, organism-based. Also on record: dose 50 mg/kg, route oral. The method in brief:
as §1

The subject of the next data set is K562. Nature of the data set: cells. The following applies: Homo sapiens.

Proto-oncogene tyrosine-protein kinase Src, sequence (P12931 2-536 limits assumed): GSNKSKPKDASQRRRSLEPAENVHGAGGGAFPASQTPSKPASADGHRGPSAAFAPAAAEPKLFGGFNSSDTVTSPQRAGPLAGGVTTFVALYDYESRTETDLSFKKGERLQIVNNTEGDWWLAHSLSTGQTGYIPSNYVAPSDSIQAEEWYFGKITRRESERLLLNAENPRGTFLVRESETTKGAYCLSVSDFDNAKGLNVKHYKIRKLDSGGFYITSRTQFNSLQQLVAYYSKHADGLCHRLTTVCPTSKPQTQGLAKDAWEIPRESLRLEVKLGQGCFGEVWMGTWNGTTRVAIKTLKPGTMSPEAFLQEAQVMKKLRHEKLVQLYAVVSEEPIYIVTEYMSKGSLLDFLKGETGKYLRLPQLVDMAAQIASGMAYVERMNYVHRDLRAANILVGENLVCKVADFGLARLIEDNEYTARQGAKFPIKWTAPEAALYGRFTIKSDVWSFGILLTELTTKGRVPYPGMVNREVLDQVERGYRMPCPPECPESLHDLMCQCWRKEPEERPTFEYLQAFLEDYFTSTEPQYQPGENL

Consider `COc1cc(Nc2c(C#N)cnc3cc(-c4ccc(CCN(C)C)cc4)sc23)c(Cl)cc1Cl`, for which the IC50 in data set [1] stood at 8.8 nM.
Still for that read-out and setting: the value for `COc1cc(Nc2c(C#N)cnc3cc(-c4ccc(C(=O)N(C)C)cc4)sc23)c(Cl)cc1Cl` was 23 nM.
On the same count and under the same terms, the value for `COc1cc(Nc2c(C#N)cnc3cc(-c4ccc(CN5CCSCC5)cc4)sc23)c(Cl)cc1Cl` was 52 nM.
As for `COc1cc(Nc2c(C#N)cnc3cc(-c4csc(CN5CCN(C)CC5)c4)sc23)c(Cl)cc1Cl`, the concentration at 4 h in data set [2] came to 1000 ng/mL. In data set [3], this compound returned a concentration at 24 h of 320 ng/mL.
In the case of `COc1cc(Nc2c(C#N)cnc3cc(-c4ccc(CN5CCN(C)CC5)cc4)sc23)c(Cl)cc1Cl`, the concentration at 4 h in data set [2] was found to be 2200 ng/mL. The compound further returned a concentration at 24 h in data set [3] of 400 ng/mL. In the data set with K562, this compound returned an IC50 of 32 nM.
`CN1CCN(Cc2ccc(-c3cc4ncc(C#N)c(Nc5ccc(Oc6ccccc6)cc5)c4s3)cc2)CC1`: 140 nM corresponded to half-maximal inhibition in data set [1] (IC50).
Same read-out and setting: under `CN1CCN(Cc2cc(-c3cc4ncc(C#N)c(Nc5ccc(Cl)cc5Cl)c4s3)cs2)CC1` stands 67 nM.
The same measure, in the same setting: the value for `CCOc1cc(Nc2c(C#N)cnc3cc(-c4ccc(CN5CCN(C)CC5)cc4)sc23)c(Cl)cc1Cl` was 980 nM.
Take `COc1cc(Nc2c(C#N)cnc3cc(-c4ccc(CN5CCN(CCO)CC5)cc4)sc23)c(Cl)cc1Cl`: the concentration at 4 h in data set [2] is 1700 ng/mL. The compound also displayed a concentration at 24 h in data set [3] of 69 ng/mL. In data set [1], this compound gave an IC50 of 7.4 nM.
The matching figures for `COc1cc(Nc2c(C#N)cnc3cc(-c4ccc(CN5CCNCC5)cc4)sc23)c(Cl)cc1Cl`: 1100 ng/mL, 3 ng/mL and 7.2 nM.
Compound `COc1cc(Nc2c(C#N)cnc3cc(-c4ccc(CN5CCCCC5)cc4)sc23)c(Cl)cc1Cl` registered an IC50 in data set [1] of 17 nM.
On the same count and under the same terms, under `COc1cc(Nc2c(C#N)cnc3cc(-c4ccsc4CN4CCN(C)CC4)sc23)c(Cl)cc1Cl` stands 420 nM; under `CCOc1cc(Nc2c(C#N)cnc3cc(-c4csc(CN5CCN(C)CC5)c4)sc23)c(Cl)cc1Cl`, 1300 nM.
For `COc1cc(Nc2c(C#N)cnc3cc(-c4ccc(C(=O)N5CCN(C)CC5)cc4)sc23)c(Cl)cc1Cl`, the concentration at 4 h in data set [2] turned out to be 1600 ng/mL. In data set [3], this compound showed a concentration at 24 h of 59 ng/mL. This compound had an IC50 in data set [1] of 13 nM.
`CCN1CCN(Cc2ccc(-c3cc4ncc(C#N)c(Nc5cc(OC)c(Cl)cc5Cl)c4s3)cc2)CC1`: the IC50 in data set [1] is 8.2 nM.
With `COc1cc(Nc2c(C#N)cnc3cc(-c4ccc(N(C)C)cc4)sc23)c(Cl)cc1Cl`, the midpoint of inhibition in data set [1], the IC50, lay at 110 nM.
As to `COc1cc(Nc2c(C#N)cnc3cc(-c4ccc(CN(C)C)cc4)sc23)c(Cl)cc1Cl`, the concentration at 4 h in data set [2] was found to be 200 ng/mL. The same compound yielded a concentration at 24 h in data set [3] of 2 ng/mL. In data set [1], this compound gave an IC50 of 9.1 nM.
In data set [1], `COc1cc(Nc2c(C#N)cnc3cc(-c4ccc(CCN5CCN(C)CC5)cc4)sc23)c(Cl)cc1Cl` returned an IC50 of 15 nM.
Same read-out and setting: under `CCCCNCc1ccc(-c2cc3ncc(C#N)c(Nc4cc(OC)c(Cl)cc4Cl)c3s2)cc1` stands 11 nM.
Compound `COc1cc(Nc2c(C#N)cnc3cc(OCCCN4CCN(C)CC4)c(OC)cc23)c(Cl)cc1Cl` [BOSUTINIB] displayed an IC50 in the data set with K562 of 20 nM.
Regarding `CN(C)Cc1ccc(-c2cc3ncc(C#N)c(Nc4ccc(Cl)cc4Cl)c3s2)cc1`, in data set [1], the IC50 amounted to 53 nM.

By IC50 is commonly meant the concentration that inhibits the measured activity by half. Read a high IC50 as weaker potency.
